Scp-1 inhibitor – Scp-1 phosphatase inhibitors, primary screen, biochemical, colorimetric, uHTS; Carboxy-terminal domain RNA polymerase II polypeptide A small phosphatase 1 (Homo …; inhibition, % at 20 µM; Recombinant Scp1, phosphopeptide, malachite green phosphate absorbance; 340,000 tested, 0.88% active; AID 493091, 2011;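 active = inhibition above about 50% at 20 µM, limit read from the data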;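 also: plate controls were DMSO wells with enzyme for no effect and wells lacking enzyme for full effect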
Target sequence (Q9GZU7 76-261 limits assumed): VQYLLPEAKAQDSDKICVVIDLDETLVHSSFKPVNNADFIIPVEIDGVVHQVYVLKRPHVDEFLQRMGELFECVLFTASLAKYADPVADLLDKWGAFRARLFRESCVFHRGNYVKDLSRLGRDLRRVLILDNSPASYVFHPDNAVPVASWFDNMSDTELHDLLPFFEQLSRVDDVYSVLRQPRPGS
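Test system: SCP-1 phosphatase catalytic domain, residues 76-261; measured by: colorimetric phosphate reagent with accelerator and stabiliser, absorbance at 630 nm; timing: enzyme reaction 45 min at room temperature, colour 5 min, stabilisation 30 min; also added: Phosphorylated 17-residue peptide substrate; compound dosing: one concentration, 20 µM, with 1.0% DMSO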
LMPTP inh – LMPTP phosphatase inhibitors, primary screen, biochemical, fluorescence intensity, uHTS; Low molecular weight phosphotyrosine protein phosphatase (Homo sapiens), P24666; recombinant LMPTP-A, OMFP fluorogenic substrate; 360,000 tested, 0.22% active; inhibition, % at 20 µM;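 active = compounds that cut the enzyme signal by at least half of the control window in the single-dose screen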;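 also: plate controls were DMSO wells with enzyme plus substrate for no effect and substrate without enzyme for full effect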
Target sequence (P24666 whole entry, looked up): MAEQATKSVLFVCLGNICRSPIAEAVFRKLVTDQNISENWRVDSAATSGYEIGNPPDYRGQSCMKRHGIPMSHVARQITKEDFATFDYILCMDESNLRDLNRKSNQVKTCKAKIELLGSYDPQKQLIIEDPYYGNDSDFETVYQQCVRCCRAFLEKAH
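test system = LMPTP-A | amount = 0.625 nM LMPTP-A final | reagent = fluorogenic phosphatase substrate OMFP at 400 µM final | incubation = 50 min at room temperature | benchmarks = no-enzyme low control, uninhibited high control | medium = Bis-Tris pH 6.0, DTT, detergent | signal = fluorescence intensity of OMFP turnover product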
SUMO1-SIM PPI – modulators of SUMO1 protein-protein interactions, primary screen, biochemical, uHTS. 360,000 tested, 0.33% active. Small ubiquitin-related modifier 1 (Homo sapiens), P63165. SUMO1 binding to a labelled peptide, TR-FRET, 1 h. inhibition, % at 20 µM; in the data active = inhibition above about 37%
Target sequence (P63165 whole entry, looked up): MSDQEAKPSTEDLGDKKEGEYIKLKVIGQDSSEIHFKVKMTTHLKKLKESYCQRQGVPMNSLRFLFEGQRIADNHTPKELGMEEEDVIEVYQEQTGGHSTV
DNMT1 inh – human DNMT1 methyltransferase inhibitors, primary screen, biochemical, molecular beacon, fluorescence, HinP1I cleavage, uHTS. DNA (cytosine-5)-methyltransferase 1 (Homo sapiens), P26358. inhibition (reported as % activation of signal), % at 10 µM. 360,000 tested, 0.83% active; in the data active = inhibition above about 50%
STEP block – STEP phosphatase inhibitors, primary screen, biochemical, fluorescence intensity, uHTS | recombinant STEP, OMFP fluorogenic substrate | inhibition, % at 20 µM | Tyrosine-protein phosphatase non-receptor type 5 (Homo sapiens), P54829 | 360,000 tested, 0.25% active | AID 588621, 2011;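 active = inhibition at 20 µM, scaled per plate between control wells, above about 37%, limit read from the data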;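 also: 0% = DMSO with enzyme and substrate and 100% = substrate only without enzyme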
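System: STEP phosphatase, cell-free reaction; Buffer or medium: Bis-Tris pH 6.0 buffer with DTT, detergent; Incubation: 20 min at room temperature, dark; Measured by: fluorescence, 480/540 nm.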
Active calls of the source: *; . = no result given; + = active, no number; ! = not confirmed by another sample. The list is not random: actives were taken first. Their share in the collection is about 1.7%.

SMILES	Scp-1 inhibitor	LMPTP inh	SUMO1-SIM PPI	DNMT1 inh	STEP block
C[C@H]1CN=C(N(C)C)N1CCCC1CCCCC1	-0.2	-0.8	3.3	4.7	1.1
Nc1[nH]c(C(=O)c2ccccc2)c(-c2ccccc2Br)c1C(=O)c1ccccc1	.	1.7	2.4	.	.
O=C1[C@@H]2[C@@H]3C[C@@H]([C@H]4ON=C(c5ccc(OCc6ccccc6)cc5)[C@@H]34)[C@@H]2C(=O)N1c1ccc2c(c1)OCO2	-7.1	1.0	3.7	-7.3	0.1
NC(=O)c1ccsc1NC(=O)COC(=O)c1cc(=O)[nH]c2ccccc12	3.9	6.2	48.5*	1.6	-1.2
CCCCCC(=O)NNC(=O)c1ccc(F)cc1	-3.9	-0.3	-3.0	4.8	0.0
O=C(NC1CC1)C1CCN(S(=O)(=O)c2cc(Cl)ccc2Cl)CC1	-1.9	0.4	-0.7	4.6	1.2
CCOc1ccc(S(=O)(=O)Nc2cc(SCC(=O)O)c(O)c3ccccc23)cc1	11.0	2.8	11.8	-2.4	4.5
COC(=O)c1sc(N2C(=O)C(O)=C(C(=O)c3ccc(C)o3)C2c2cccs2)nc1C (stereo unspecified)	-1.8	11.2	-6.2	0.2	7.8
Cn1nc(-c2ccccn2)nc2c(=O)n(C)c(=O)nc1-2	-13.9	67.7*	33.6	98.0*	67.4*
C#CCOCCOCCOCCNc1nc(N2CCN(C(=O)CCCCCCCCCCNC(=O)[C@@H](CCSC)n3cc(CCO)nn3)CC2)nc(N2CCN(C(=O)CCCCCCCCCCNC(=O)[C@H](CCCN=C(N)N)n3cc(C[C@@H](C)CC)nn3)CC2)n1	42.7	12.1	80.3*	-105.6	17.8
CCOC(=O)C1CCN(C(=O)COC(=O)c2c(C)c(CC)nc3ccccc23)CC1	-3.9	-1.4	-1.5	-0.1	1.5
Oc1cc(Nc2ccncc2)cc2cccnc12	-14.5	56.4*	-31.7	-3.8	2.9
CN1CCN(C(=O)c2ccc(S(=O)(=O)c3ccc(Br)cc3)cc2)CC1	-11.9	1.1	0.2	0.4	0.1
N=C1/C(=C\c2ccc(-c3cccc(Cl)c3)o2)C(=O)N=C2SC=C(c3ccccc3)N12	-6.3	7.7	18.8	60.9*	6.3
COc1ccc(NC(=S)NCc2cccnc2)cc1OC	-0.7	1.2	0.1	0.4	-2.6
COc1ccc(C=NNc2ccc(S(=O)(=O)Nc3ccccc3C(=O)O)cc2[N+](=O)[O-])c(OC)c1	-4.8	52.2*	55.7*	12.7	6.1
C#CCOCCOCCOCCNc1nc(N2CCN(C(=O)CCCCCCCCCCNC(=O)Cn3cc(CCCCCN)nn3)CC2)nc(N2CCN(C(=O)CCCCCCCCCCNC(=O)[C@H]([C@@H](C)CC)n3cc(CCCCN=C(N)N)nn3)CC2)n1	40.2	5.0	38.6*	-32.2	7.7
COc1cc(/C=C2\SC(N)=NC2=O)ccc1OCC(=O)Nc1ccc(C)cc1	6.1	-0.4	6.1	53.6*	-2.2
Cc1[nH]c2ccccc2c1C(=O)COC(=O)C1CC(=O)N(Cc2ccco2)C1 (stereo unspecified)	10.9	0.6	4.3	-1.9	1.6
CC(=O)OCC1=C(C(=O)O)N2C(=O)C(NC(=O)c3ccc(F)cc3)C2SC1 (stereo unspecified)	14.6	1.4	-0.4	1.9	-0.2
O=C(NCc1ccccn1)c1ccc2c(=O)n3nc(Nc4ccccc4)sc3nc2c1	-3.4	-0.2	52.2*	31.9	-4.5
CCCCn1nnnc1C(c1ccccc1)N1CCN(c2ccc(C(F)(F)F)cc2[N+](=O)[O-])CC1 (stereo unspecified)	.	2.2	-2.4	.	.
O=c1oc2cc(OCc3ccc([N+](=O)[O-])cc3)ccc2c2c1CCCC2	-6.0	0.6	-7.1	14.7	-1.5
O=C(CN1CCN(S(=O)(=O)c2ccc(Cl)cc2)CC1)c1ccc(O)c(O)c1	6.8	59.4*	-1.2	2.8	2.1
O=C(NNC(=O)C1CCCCC1)c1ccco1	-4.2	-0.7	1.6	-0.9	6.1
SMILES	Scp-1 inhibitor	LMPTP inh	SUMO1-SIM PPI	DNMT1 inh	STEP block
CC(=O)Nc1ccc(OC(=O)c2c(-c3ccccc3Cl)noc2C)cc1	-7.1	-1.1	37.1*	-4.2	-1.1
Cc1ccc(CNc2nc3c([nH]2)c(=O)n(C)c(=O)n3C)cc1	-0.3	-1.3	49.7*	-0.3	-8.3
O=C(COC(=O)c1ccc([N+](=O)[O-])s1)NCc1ccc(F)cc1	-10.3	-0.3	49.4*	27.8	2.2
Nc1ccc(-c2c3ccc(=O)cc-3oc3cc(O)ccc23)cc1C(=O)O	3.6	10.2	-355.8	+	-60.1
COc1cc(NCCCCCCN)c2ncccc2c1OC	-15.3	28.7	-11.8	61.7*	2.3
NC(=O)NC(=O)COC(=O)c1ccc(OC(F)(F)F)cc1	0.7	-0.2	-2.3	2.2	0.2
COc1cccc(-c2noc(CCC(=O)NCC3CCCO3)n2)c1 (stereo unspecified)	0.4	0.0	5.8	-2.0	0.3
CC1(C)CC[C@]2(C(=O)O)CC[C@]3(C)C(=CC[C@@H]4[C@@]5(C)CC[C@H](O)C(C)(C)[C@@H]5CC[C@]43C)[C@@H]2C1	-6.2	-13.8	4.5	29.2	.
CC(C)(C)NC(=O)C1c2ccccc2OCC(=O)N1CCCN1CCOCC1 (stereo unspecified)	.	-2.1	3.0	.	.
C=C(CN(C)C)C(=O)c1cc(OC)c(OC)cc1OC	-1.8	-1.5	1.0	-0.3	-2.8
CCOc1cc(OCC)cc(C(=O)N2CCC[C@H]2C(=O)N2CCC[C@H]2C(=O)N(C)Cc2ccccc2)c1	.	8.5	58.6*	.	.
O=C(NCCN1CCC(n2c(=O)[nH]c3ccccc32)CC1)c1cccc2c1-c1ccccc1C2=O	.	13.3	55.4*	.	.
Nc1ccc2nc3c(=O)n(CCc4ccccc4)c(=O)[nH]c3nc2c1	-1.9	3.4	-36.0	51.0*	-75.1
O=C(c1ccc(CSc2nc3ccncc3[nH]2)cc1)N1CCN(c2cccc(Cl)c2)CC1	-9.2	65.7*	9.1	-10.2	6.0
C=CCC[C@H](Cc1ccc(F)cc1)C(=O)OC[C@H](Cc1c[nH]c2ccccc12)NC(=O)[C@H](CC=C)CC(=O)N(CCO)Cc1ccccc1	-17.6	6.2	2.9	-31.9	1.4
CCOC(=O)/C(=C\c1cccc(O)c1)c1nc2sc(C)c(C)c2c(=O)[nH]1	3.8	6.5	-0.9	-7.7	84.6*
COc1cccc(-c2c(-c3ccccc3OC)ncn2Cc2cccc(-c3ccccc3)c2)c1	.	16.2	2.4	.	.

High-throughput results as filed in PubChem.
